The text below walks through data of ChEMBL document CHEMBL3808358, “Rational Design of Small Peptides for Optimal Inhibition of Cyclooxygenase-2: Development of a Highly Effective Anti-Inflammatory Agent” (J Med Chem, 2016).

Calls of active or inactive are those of the source. No cut-off for these calls is given here. Residues, ends and D or L forms follow the SMILES beside them.

Series [1] has as its target T1, Prostaglandin G/H synthase 1 (Ovis aries, UniProt P05979).
T1 sequence (P05979 whole entry): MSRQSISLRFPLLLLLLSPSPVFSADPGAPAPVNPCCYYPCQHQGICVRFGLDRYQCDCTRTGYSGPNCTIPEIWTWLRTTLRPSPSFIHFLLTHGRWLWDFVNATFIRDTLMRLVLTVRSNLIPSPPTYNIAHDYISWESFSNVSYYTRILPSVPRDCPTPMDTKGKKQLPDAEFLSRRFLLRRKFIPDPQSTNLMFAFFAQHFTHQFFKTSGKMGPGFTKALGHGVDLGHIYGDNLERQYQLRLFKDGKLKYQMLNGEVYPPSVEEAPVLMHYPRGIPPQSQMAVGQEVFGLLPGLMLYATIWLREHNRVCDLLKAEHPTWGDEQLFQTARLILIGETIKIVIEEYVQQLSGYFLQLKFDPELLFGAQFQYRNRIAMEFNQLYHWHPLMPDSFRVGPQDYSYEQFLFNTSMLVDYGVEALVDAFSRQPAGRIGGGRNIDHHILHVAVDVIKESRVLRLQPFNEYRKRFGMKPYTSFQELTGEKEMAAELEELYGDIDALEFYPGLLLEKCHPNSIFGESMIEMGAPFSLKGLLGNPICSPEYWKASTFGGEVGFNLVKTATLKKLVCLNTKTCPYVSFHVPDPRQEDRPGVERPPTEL
Description: Inhibition of ovine COX1 assessed as reduction in PGH2-derived PGF2alpha using arachidonic acid as substrate preincubated for 10 mins followed by substrate addition measured after 2 mins by enzyme immunoassay. The procedure, abridged: (§1)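 Ovine COX-1 and human recombinant COX-2 with heme are preincubated with inhibitor for 10 min at 37 °C. Arachidonic acid is then added for 2 min at 37 °C. Prostaglandins are quantified by competitive AChE-tracer EIA, read at 420 nm. Four concentrations (10^-5 to 10^-8 M) are tested in triplicate. IC50 is taken from the dose-response curve of the mean % inhibition.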

The target in series [2] is T2, Prostaglandin G/H synthase 2 (Homo sapiens, UniProt P35354).
T2 sequence (P35354 whole entry): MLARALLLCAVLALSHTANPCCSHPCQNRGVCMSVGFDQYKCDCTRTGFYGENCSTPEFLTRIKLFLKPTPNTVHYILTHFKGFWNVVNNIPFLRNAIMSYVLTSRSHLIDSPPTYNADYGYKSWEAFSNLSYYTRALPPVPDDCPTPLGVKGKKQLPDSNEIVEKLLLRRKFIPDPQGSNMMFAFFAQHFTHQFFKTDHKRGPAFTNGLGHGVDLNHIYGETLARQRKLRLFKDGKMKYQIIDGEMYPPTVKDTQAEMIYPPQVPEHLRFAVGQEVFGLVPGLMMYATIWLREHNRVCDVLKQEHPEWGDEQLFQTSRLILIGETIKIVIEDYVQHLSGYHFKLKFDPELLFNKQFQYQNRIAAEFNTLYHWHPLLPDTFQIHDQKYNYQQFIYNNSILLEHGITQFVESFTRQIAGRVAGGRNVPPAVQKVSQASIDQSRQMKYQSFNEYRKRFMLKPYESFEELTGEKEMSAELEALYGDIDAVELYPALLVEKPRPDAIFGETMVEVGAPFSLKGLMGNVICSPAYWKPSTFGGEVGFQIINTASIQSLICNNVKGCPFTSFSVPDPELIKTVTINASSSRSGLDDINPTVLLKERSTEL
Description: Inhibition of human recombinant COX2 assessed as reduction in PGH2-derived PGF2alpha using arachidonic acid as substrate preincubated for 10 mins followed by substrate addition measured after 2 mins by enzyme immunoassay.

The nature of series [3]: Selectivity index, ratio of IC50 for ovine COX1 to IC50 for human recombinant COX2. In short, it runs like this: as §1
In series [4] the target is Prostaglandin G/H synthase 1 (Homo sapiens) (UniProt P23219). Briefly: Inhibition of COX1 in healthy human whole blood assessed as calcium ionophore A23187-stimulated TXB2 level at 1 uM preincubated for 60 mins followed by A23187 addition measured after 30 mins by ELISA. The series is classed as tissue-based. The procedure, abridged:
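Fresh venous blood from a healthy volunteer is collected in EDTA. 1 mL samples receive compound, indomethacin or DMSO vehicle (final 1 μM). After 60 min, A23187 is added (final 50 μM). After 30 min, samples are centrifuged at 4 °C and TxB2 in plasma is measured by ELISA, read at 420 nm. Samples are run in duplicate.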
On the technique in general: ELISA stands for enzyme-linked immunosorbent assay.

Series [5] relates to Mus musculus. Briefly: Analgesic activity in Swiss albino mouse assessed as reduction in capsaicin-induced paw licking at 5 mg/kg, ip dosed 30 mins before capsaicin injection measured for 10 mins relative to control. The series is classed as functional. The procedure, abridged: (§2)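 Swiss albino mice of either sex (25-35 g), kept at 22 ± 2 °C on a 12 h light/dark cycle with free food and water. 5 animals per group. Capsaicin (1.6 μg in 20 μL) is injected into the plantar surface of the hind paw. Pain is scored as the number of paw lickings over 10 min.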

Series [6] concerns Mus musculus. Description: Analgesic activity in Swiss albino mouse assessed as reduction in capsaicin-induced paw licking at 5 to 10 mg/kg, ip dosed 30 mins before capsaicin injection measured for 10 mins. The series is classed as functional, organism-based. In short, it runs like this:
as §2

The subject of series [7] is Mus musculus. Description: Analgesic activity in Swiss albino mouse assessed as reduction in capsaicin-induced paw licking at 5 to 10 mg/kg, ip dosed 30 mins before capsaicin injection measured for 10 mins in presence of voltage-gated sodium channel opener veratrine pre-treated 30 mins before compound dosing. The series is classed as functional, organism-based. The procedure, abridged:
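Mice of either sex (25-35 g), 5 per group. The modulator is given 30 min before the test compound, and capsaicin 30 min after that: substance P 10 µg/kg, L-arginine 40 mg/kg, L-NAME 20 mg/kg, veratrine 125 µg/kg, A23187 20 µg/kg, glipizide 30 µg/kg. Capsaicin is 1.6 μg in 20 μL intraplantar. Paw lickings are counted for 10 min.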

The test system of series [8] is Mus musculus. Description: Acute toxicity in Swiss albino mouse assessed as structural abnormality in liver up to 2000 mg/kg, po administered as single dose through gavage measured after 14 days by haematoxylin and eosin staining based assay. The series is classed as organism-based. The following applies: in vivo, 336 h. In short, it runs like this: (§3)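 Mice given vehicle or 50, 300 or 2000 mg Kg⁻¹ after 4 h fasting, three per group, following OECD 2001 guidance. At 14 days, one control animal and one 2000 mg Kg⁻¹ animal were sacrificed. Myocardium, liver and kidney were examined histologically by H and E staining.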

Series [9] deals with Mus musculus. Description: Acute toxicity in Swiss albino mouse assessed as structural abnormality in myocardium up to 2000 mg/kg, po administered as single dose through gavage measured after 14 days by haematoxylin and eosin staining based assay. To be noted: in vivo, 336 h. The series is classed as organism-based. The procedure, abridged: as §3
Series [10] has as its target Prostaglandin G/H synthase 1 (Homo sapiens) (UniProt P23219). Briefly: Binding affinity to COX1 (unknown origin) at 100 uM by isothermal titration calorimetry. In short, it runs like this:
(§4)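 Isothermal titration calorimetry in HEPES buffer, pH 7.4. The ligand stock is 100 μM in ethanol/HEPES (1:99). The syringe is stirred at 500 rpm and delivers 19 injections of 2 μL into the enzyme-containing cell at 120 s intervals. Heats from buffer-only control titrations are subtracted. The fit gives Ka, ΔH and ΔS. Run in triplicate.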

The target in series [11] is T3, Prostaglandin G/H synthase 2 (Homo sapiens) (UniProt P35354).
T3 sequence (whole entry): T2 sequence (P35354 whole entry)
Briefly: Binding affinity to COX2 (unknown origin) at 100 uM by isothermal titration calorimetry. The procedure, abridged: as §4
(In ITC the heat of successive injections is recorded.)

A word on the IC50: it is the concentration that gives 50% inhibition. Usually inhibition in vivo stands for the relative decrease from the control value, in per cent.

Chain of Prostaglandin G/H synthase 1 (Homo sapiens) (P23219 whole entry): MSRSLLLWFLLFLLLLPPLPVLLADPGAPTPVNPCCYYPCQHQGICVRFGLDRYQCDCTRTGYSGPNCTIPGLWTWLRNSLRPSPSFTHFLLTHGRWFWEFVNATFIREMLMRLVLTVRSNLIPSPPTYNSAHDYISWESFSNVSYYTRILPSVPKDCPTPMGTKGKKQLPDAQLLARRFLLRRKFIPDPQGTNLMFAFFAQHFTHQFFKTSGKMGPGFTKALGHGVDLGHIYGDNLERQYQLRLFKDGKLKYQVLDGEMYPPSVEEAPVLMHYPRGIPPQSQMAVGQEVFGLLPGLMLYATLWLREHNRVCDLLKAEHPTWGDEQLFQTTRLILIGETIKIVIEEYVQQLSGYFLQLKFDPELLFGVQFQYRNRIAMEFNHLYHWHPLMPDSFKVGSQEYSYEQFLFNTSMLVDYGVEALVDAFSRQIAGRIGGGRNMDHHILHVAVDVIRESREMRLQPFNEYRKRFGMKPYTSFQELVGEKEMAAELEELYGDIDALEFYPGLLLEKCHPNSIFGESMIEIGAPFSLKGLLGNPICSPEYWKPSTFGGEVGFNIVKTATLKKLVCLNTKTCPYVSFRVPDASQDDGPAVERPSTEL

Consider `COC(=O)[C@H](CC(C)C)NC(=O)[C@H](Cc1ccccc1)NC(=O)CNC(=O)CN` (H-GGFL-OMe), for which the concentration for half-maximal inhibition (IC50) in series [1] turned out to be 6 µM; in series [2] it was 0.06 µM. Moreover, the Ratio IC50 in series [3] amounted to 100. The Activity was 5.8 ng/mL in [4], “Non-toxic” with Mus musculus [8] and “Non-toxic” in the series with Mus musculus [9]. The inhibition in vivo at 5 mg/kg in the series with Mus musculus [5] came to 80%. Moreover, the result with Mus musculus [6] and with Mus musculus [7] was Active. Further, the values for the Ka in [10] and in series [11] were 0.41 ×10³ /M and 6.1 ×10⁴ /M, respectively.
